Measurements reported in ChEMBL document CHEMBL1833825, “3-Aryl-2-[1H-benzotriazol-1-yl]acrylonitriles: a novel class of potent tubulin inhibitors” (Eur J Med Chem, 2011).
pIC50: −log10 of the molar value. One block for each compound: values may come before it. The source made the active and inactive calls. The rule behind the calls is not given here.

Key:
[1] = Cytotoxicity against human MT4 cells infected with HTLV-1 after 96 hrs by MTT assay; format: cell-based
Outline: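 Mock-infected MT-4 cells (CD4+ T-cells carrying integrated HTLV-1 genome) were seeded at 1×10^5 cells/mL in RPMI-1640 with 10% FCS and penicillin/streptomycin. They were given serial compound dilutions for 96 h at 37 °C, 5% CO2, and viability was read by MTT. The value is the concentration reducing viability by 50%. Mean of two experiments; duplicate variation <15%.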

CCRF-CEM = assay: Antiproliferative activity against human CCRF-CEM cells after 96 hrs by MTT assay; format: functional; conditions: read-out: CC50
Outline: (§1)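 Hematological lines (CCRF-CEM, CCRF-SB, WIL-2NS) were seeded exponentially growing at 1×10^5 cells/mL in RPMI-1640 with 10% FCS, penicillin G and streptomycin. They were exposed to serial dilutions (from 100 mM DMSO stocks) for 96 h at 37 °C, 5% CO2, then read by MTT. The value is the concentration giving 50% proliferation reduction, with controls allowed ≥3 rounds of multiplication. Mean of two experiments; duplicate variation <15%.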

WIL2-NS = assay: Antiproliferative activity against human WIL2-NS cells after 96 hrs by MTT assay; format: functional; outline: as §1
CCRF-SB = assay: Antiproliferative activity against human CCRF-SB cells after 96 hrs by MTT assay; format: functional; outline: as §1
K562 [2] = assay: Cell cycle arrest in human K562 cells assessed as accumulation at G2/M phase at total growth inhibitory compound concentration 24 hrs using propidium iodide staining by FACS analysis (reference value: 18%); format: functional; set-up: scale not given: the % may be the effect or the level left
K562 [3] = assay: Cell cycle arrest in human K562 cells assessed as accumulation at S phase at total growth inhibitory compound concentration 24 hrs using propidium iodide staining by FACS analysis (reference value: 47%); format: functional; set-up: scale not given: the % may be the effect or the level left
K562 [4] = assay: Cell cycle arrest in human K562 cells assessed as accumulation at G0/G1 phase at total growth inhibitory compound concentration 24 hrs using propidium iodide staining by FACS analysis (reference value: 35%); format: functional; set-up: scale not given: the % may be the effect or the level left
DU-145 = assay: Antiproliferative activity against human DU145 cells after 96 hrs by MTT assay; format: functional; conditions: DU-145, 96 h, read-out: CC50
Outline: (§2)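 Solid-tumor lines (SK-MEL-28, MCF-7, SK-MES-1, HepG-2, DU-145) were seeded at 1×10^5 cells/mL in their specific media with 10% FCS plus antibiotics. Serial dilutions of compounds (100 mM DMSO stocks diluted in medium) were applied for 96 h at 37 °C, 5% CO2, with MTT readout. 50% proliferation-inhibition concentration; untreated controls underwent ≥3 multiplication rounds; mean of two experiments, duplicate variation <15%.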

HepG2 = assay: Antiproliferative activity against human HepG2 cells after 96 hrs by MTT assay; format: functional; conditions: HepG2, 96 h; outline: as §2
MCF7 = assay: Antiproliferative activity against human MCF7 cells after 96 hrs by MTT assay; format: functional; conditions: MCF7, 96 h; outline: as §2
SK-MES-1 = assay: Antiproliferative activity against human SKMES1 cells after 96 hrs by MTT assay; format: functional; conditions: SK-MES-1, 96 h; outline: as §2
SK-MEL-28 = assay: Antiproliferative activity against human SK-MEL-28 cells after 96 hrs by MTT assay; format: functional; conditions: SK-MEL-28, 96 h; outline: as §2
[5] = Displacement of [3H]paclitaxel from biotin-labeled tubulin after 2 hrs by competitive scintillation proximity assay
[6] = Displacement of [3H]colchicine from biotin-labeled tubulin after 2 hrs by competitive scintillation proximity assay
Outline: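 Scintillation proximity format: biotinylated tubulin, reconstituted per manufacturer, was incubated with [3H]colchicine and diluted compound in binding buffer at 37 °C for 2 h. Streptavidin-coated yttrium SPA beads were then added and bound radioactivity counted. IC50 came from nonlinear regression.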

Compound: N#C/C(=C\c1ccc([N+](=O)[O-])cc1)n1nc2ccccc2n1
CC50 at 96 h [1]: 400 nM

Compound: N#C/C(=C\c1ccc(Cl)cc1)n1nnc2ccccc21
CC50 at 96 h [1]: 400 nM

Compound: COc1ccc(/C=C(\C#N)n2nnc3ccccc32)cc1
CC50 at 96 h [1]: 50 nM
IC50 (50% antiproliferative concentration) (CCRF-CEM): 200 nM
CC50 (WIL2-NS): 100 nM
CC50 (CCRF-SB): 90 nM
Activity (K562 [2]): 70.5%
Activity (K562 [3]): 24%
Activity (K562 [4]): 5.5%
IC50 (50% proliferation-inhibition concentration) (DU-145): 600 nM
CC50 (HepG2): 800 nM
CC50 (MCF7): 100 nM
CC50 (SK-MES-1): 600 nM
CC50 (SK-MEL-28): 200 nM

Compound: COc1ccc(/C=C(\C#N)n2nnc3cc(Cl)c(Cl)cc32)cc1
CC50 at 96 h [1]: 14000 nM
IC50 (50% antiproliferative concentration) (CCRF-CEM): > 100000 nM
CC50 (WIL2-NS): > 100000 nM
CC50 (CCRF-SB): > 100000 nM
IC50 (50% proliferation-inhibition concentration) (DU-145): > 100000 nM
CC50 (HepG2): > 100000 nM
CC50 (MCF7): > 100000 nM
CC50 (SK-MES-1): > 100000 nM
CC50 (SK-MEL-28): > 100000 nM

Compound: N#C/C(=C\c1ccc(Br)cc1)n1nnc2ccccc21
CC50 at 96 h [1]: 400 nM
IC50 (50% antiproliferative concentration) (CCRF-CEM): 400 nM
CC50 (WIL2-NS): 600 nM
CC50 (CCRF-SB): 300 nM
Activity (K562 [2]): 35.34%
Activity (K562 [3]): 22.41%
Activity (K562 [4]): 42.25%
IC50 (50% proliferation-inhibition concentration) (DU-145): 1700 nM
CC50 (HepG2): 2100 nM
CC50 (MCF7): 700 nM
CC50 (SK-MES-1): 2400 nM
CC50 (SK-MEL-28): 1100 nM

Compound: Cc1ccc(/C=C(\C#N)n2nnc3cc(Cl)c(Cl)cc32)cc1
CC50 at 96 h [1]: 1700 nM
IC50 (50% antiproliferative concentration) (CCRF-CEM): 2800 nM
CC50 (WIL2-NS): 7000 nM
CC50 (CCRF-SB): 2800 nM
Activity (K562 [2]): 67%
Activity (K562 [3]): 15.5%
Activity (K562 [4]): 18.5%
IC50 (50% proliferation-inhibition concentration) (DU-145): 17000 nM
CC50 (HepG2): 21000 nM
CC50 (MCF7): 27000 nM
CC50 (SK-MES-1): 27000 nM
CC50 (SK-MEL-28): 20000 nM

Compound: COc1cc([C@@H]2c3cc4c(cc3[C@@H](O[C@@H]3O[C@@H]5CO[C@@H](C)O[C@H]5[C@H](O)[C@H]3O)[C@H]3COC(=O)[C@H]23)OCO4)cc(OC)c1O [ETOPOSIDE]
CC50 at 96 h [1]: 90 nM
CC50 (WIL2-NS): 200 nM
CC50 (CCRF-SB): 100 nM
CC50 (HepG2): 700 nM
CC50 (MCF7): 1000 nM
CC50 (SK-MES-1): 300 nM
CC50 (SK-MEL-28): 1200 nM

Compound: N#C/C(=C\c1ccccc1I)n1nnc2ccccc21
CC50 at 96 h [1]: 25000 nM

Compound: Cc1cc2nnn(/C(C#N)=C/c3ccc4c(c3)OCO4)c2cc1C
CC50 at 96 h [1]: 1300 nM

inhibition [5]: inactive
pIC50 [6]: 6.07
Compound: N#C/C(=C\c1ccc2c(c1)OCO2)n1nnc2ccccc21
CC50 at 96 h [1]: 100 nM
IC50 (50% antiproliferative concentration) (CCRF-CEM): 900 nM
CC50 (WIL2-NS): 600 nM
CC50 (CCRF-SB): 600 nM
Activity (K562 [2]): 66.34%
Activity (K562 [3]): 22.67%
Activity (K562 [4]): 10.9%
IC50 (50% proliferation-inhibition concentration) (DU-145): 3400 nM
CC50 (HepG2): 3100 nM
CC50 (MCF7): 1300 nM
CC50 (SK-MES-1): 3300 nM
CC50 (SK-MEL-28): 3300 nM

Compound: Cc1cc2nnn(/C(C#N)=C/c3cccc([N+](=O)[O-])c3)c2cc1C
CC50 at 96 h [1]: 500 nM

Compound: N#C/C(=C\c1ccc(Cl)cc1)n1nc2ccccc2n1
CC50 at 96 h [1]: 16000 nM

Compound: Cc1ccc(/C=C(\C#N)n2nnc3ccccc32)cc1
CC50 at 96 h [1]: 500 nM
IC50 (50% antiproliferative concentration) (CCRF-CEM): 200 nM
CC50 (WIL2-NS): 200 nM
CC50 (CCRF-SB): 70 nM
IC50 (50% proliferation-inhibition concentration) (DU-145): 500 nM
CC50 (HepG2): 2200 nM
CC50 (MCF7): 700 nM
CC50 (SK-MES-1): 1700 nM
CC50 (SK-MEL-28): 300 nM

Compound: COc1ccccc1/C=C(\C#N)n1nnc2ccccc21
CC50 at 96 h [1]: 8300 nM

Compound: N#C/C(=C\c1ccc(C(=O)O)cc1)n1nnc2ccccc21
CC50 at 96 h [1]: 17000 nM

Compound: N#C/C(=C\c1ccco1)n1nc2ccccc2n1
CC50 at 96 h [1]: 375000 nM

Compound: N#C/C(=C\c1ccc2c(c1)OCO2)n1nnc2ccc(C(F)(F)F)cc21
CC50 at 96 h [1]: 52000 nM

Compound: N#C/C(=C\c1ccc(Cl)cc1Cl)n1nnc2ccccc21
CC50 at 96 h [1]: 6000 nM

Compound: N#C/C(=C\c1cccc([N+](=O)[O-])c1)n1nnc2ccccc21
CC50 at 96 h [1]: 400 nM

Compound: Sc1ncnc2nc[nH]c12 [MERCAPTOPURINE ANHYDROUS]
CC50 at 96 h [1]: 100 nM
CC50 (WIL2-NS): 3000 nM
CC50 (CCRF-SB): 1100 nM
CC50 (HepG2): 8000 nM
CC50 (MCF7): 3200 nM
CC50 (SK-MES-1): 58000 nM
CC50 (SK-MEL-28): 15000 nM

Compound: Cc1ccc(/C=C(\C#N)n2nc3ccccc3n2)cc1
CC50 at 96 h [1]: 20000 nM

Compound: COc1ccc(/C=C(\C#N)n2nnc3ccc(C(F)(F)F)cc32)cc1
CC50 at 96 h [1]: 200000 nM

Compound: N#C/C(=C\c1cccc([N+](=O)[O-])c1)n1nnc2cc(C(F)(F)F)ccc21
CC50 at 96 h [1]: 700 nM

Compound: N#C/C(=C\c1ccc(Br)cc1)n1nnc2cc(Cl)c(Cl)cc21
CC50 at 96 h [1]: 5400 nM
IC50 (50% antiproliferative concentration) (CCRF-CEM): 5300 nM
CC50 (WIL2-NS): 18000 nM
CC50 (CCRF-SB): 12000 nM
IC50 (50% proliferation-inhibition concentration) (DU-145): 7000 nM
CC50 (HepG2): 12000 nM
CC50 (MCF7): 8400 nM
CC50 (SK-MES-1): 10000 nM
CC50 (SK-MEL-28): 10000 nM

Compound: COc1ccc(/C=C(\C#N)n2nnc3ccccc32)cc1OC
CC50 at 96 h [1]: 7500 nM

Compound: Cc1cc2nnn(/C(C#N)=C/c3ccc(Cl)cc3)c2cc1C
CC50 at 96 h [1]: 24000 nM

Compound: N#C/C(=C\c1cccs1)n1nc2ccccc2n1
CC50 at 96 h [1]: 132000 nM

Compound: N#C/C(=C\c1ccc(C(=O)O)cc1)n1nc2ccccc2n1
CC50 at 96 h [1]: 16000 nM

Compound: COc1cccc(/C=C(\C#N)n2nnc3ccccc32)c1
CC50 at 96 h [1]: 4700 nM

Compound: COc1ccc(/C=C(\C#N)n2nc3ccccc3n2)cc1OC
CC50 at 96 h [1]: 360000 nM

Compound: N#C/C(=C\c1ccccc1)n1nc2ccccc2n1
CC50 at 96 h [1]: 12000 nM

Compound: N#C/C(=C\c1ccccc1[N+](=O)[O-])n1nnc2ccccc21
CC50 at 96 h [1]: 31000 nM

Compound: COc1cc(/C=C(\C#N)n2nnc3ccccc32)cc(OC)c1OC
CC50 at 96 h [1]: 2500 nM

Compound: N#C/C(=C\c1ccccc1)n1nnc2ccccc21
CC50 at 96 h [1]: 4000 nM

Compound: N#C/C(=C\c1ccc(F)cc1)n1nc2ccccc2n1
CC50 at 96 h [1]: 32000 nM
